Only some compounds are listed: those with a hit (about 1.9% of all), similar ones and a draw of the others.
SUMO1-SIM PPI – modulators of SUMO1 protein-protein interactions, primary screen, biochemical, uHTS. Small ubiquitin-related modifier 1 (Homo sapiens), P63165. SUMO1 binding to a labelled peptide, TR-FRET, 1 h. actives 0.33% (n = 360,000). inhibition, % at 20 µM. AID 602429, 2012; in the data active = inhibition above about 37%
STEP block – STEP phosphatase inhibitors, primary screen, biochemical, fluorescence intensity, uHTS | inhibition, % at 20 µM | recombinant STEP, OMFP fluorogenic substrate | actives 0.25% (n = 360,000);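 active = inhibition at 20 µM, scaled per plate between control wells, above about 37%, limit read from the data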
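System: STEP (striatal-enriched tyrosine phosphatase) enzyme, cell-free; medium: Bis-Tris pH 6.0 buffer with DTT, detergent; dosing: 20 µM, 1% DMSO; times: reaction 20 min, ambient temperature; detection: fluorescence, 480/540 nm; read-out basis: normalized % inhibition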
LMPTP inh – LMPTP phosphatase inhibitors, primary screen, biochemical, fluorescence intensity, uHTS; actives 0.22% (n = 360,000); AID 651560, 2012; recombinant LMPTP-A, OMFP fluorogenic substrate; inhibition, % at 20 µM; Low molecular weight phosphotyrosine protein phosphatase (Homo sapiens), P24666;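 active = compounds that cut the enzyme signal by at least half of the control window in the single-dose screen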
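Test system: LMPTP-A phosphatase enzyme. Amount: LMPTP-A at 0.625 nM final in the reaction. Reagent: OMFP substrate, 400 µM final. Times: 50 min at room temperature. Signal: endpoint fluorescence intensity from OMFP dephosphorylation. Read-out basis: % inhibition. Benchmarks: no-enzyme and uninhibited controls.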
Scp1 inh – Scp-1 phosphatase inhibitors, primary screen, biochemical, colorimetric, uHTS; Carboxy-terminal domain RNA polymerase II polypeptide A small phosphatase 1 (Homo …; Recombinant Scp1, phosphopeptide, malachite green phosphate absorbance; inhibition, % at 20 µM; actives 0.88% (n = 340,000); AID 493091, 2011;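 active = inhibition above about 50% at 20 µM, limit read from the data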
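System: SCP-1 catalytic domain; Reagent: Phospho 17-mer peptide substrate; Doses: one concentration, 20 µM, with 1.0% DMSO; Incubation: 45 min room-temperature reaction, 5 min colour, 30 min stabiliser; Signal: Phosphate-binding colour reagent, absorbance read at 630 nm.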
DNMT1 block – human DNMT1 methyltransferase inhibitors, primary screen, biochemical, molecular beacon, fluorescence, HinP1I cleavage, uHTS; DNA (cytosine-5)-methyltransferase 1 (Homo sapiens), P26358; actives 0.83% (n = 360,000); inhibition (reported as % activation of signal), % at 10 µM; in the data active = inhibition above about 50%
Target sequence (P26358 504-1616 limits assumed): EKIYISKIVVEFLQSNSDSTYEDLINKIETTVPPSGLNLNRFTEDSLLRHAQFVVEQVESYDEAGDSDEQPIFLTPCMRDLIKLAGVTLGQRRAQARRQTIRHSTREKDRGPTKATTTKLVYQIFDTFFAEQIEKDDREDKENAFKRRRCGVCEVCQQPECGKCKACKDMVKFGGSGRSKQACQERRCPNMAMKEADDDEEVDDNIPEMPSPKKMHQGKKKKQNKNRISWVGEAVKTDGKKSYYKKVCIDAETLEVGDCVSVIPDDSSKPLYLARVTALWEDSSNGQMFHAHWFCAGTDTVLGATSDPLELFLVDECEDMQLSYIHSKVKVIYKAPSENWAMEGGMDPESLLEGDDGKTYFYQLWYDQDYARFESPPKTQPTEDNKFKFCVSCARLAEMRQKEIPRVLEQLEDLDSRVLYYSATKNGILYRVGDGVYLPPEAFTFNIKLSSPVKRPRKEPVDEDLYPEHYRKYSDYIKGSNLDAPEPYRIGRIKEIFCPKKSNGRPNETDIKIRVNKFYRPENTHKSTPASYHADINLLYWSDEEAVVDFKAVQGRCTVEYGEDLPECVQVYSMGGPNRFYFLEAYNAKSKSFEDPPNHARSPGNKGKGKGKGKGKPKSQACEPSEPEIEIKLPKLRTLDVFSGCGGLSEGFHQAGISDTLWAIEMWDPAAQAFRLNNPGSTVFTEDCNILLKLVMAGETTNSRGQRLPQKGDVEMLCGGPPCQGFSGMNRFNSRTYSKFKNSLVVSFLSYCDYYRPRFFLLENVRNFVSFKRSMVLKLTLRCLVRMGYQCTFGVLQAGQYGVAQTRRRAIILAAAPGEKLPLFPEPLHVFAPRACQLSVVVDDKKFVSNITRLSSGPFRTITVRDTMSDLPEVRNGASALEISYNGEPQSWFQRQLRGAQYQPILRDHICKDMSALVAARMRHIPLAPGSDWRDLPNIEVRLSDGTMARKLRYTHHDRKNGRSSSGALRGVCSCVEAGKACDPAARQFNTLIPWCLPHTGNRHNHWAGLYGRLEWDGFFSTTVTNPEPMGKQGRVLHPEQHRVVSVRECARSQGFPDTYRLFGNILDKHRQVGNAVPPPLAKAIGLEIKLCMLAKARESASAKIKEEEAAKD
CSN deneddyl inh – inhibitors of CSN-mediated cullin deneddylation, primary screen, biochemical, fluorescence polarization, uHTS. COP9 signalosome complex subunit 5 (Homo sapiens), Q92905. Purified CSN, SCF-Nedd8-OG deneddylation. inhibition, % at 12.5 µM. actives 0.38% (n = 360,000). AID 651999, 2013;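 active = pattern-corrected inhibition above about 35%, with an unprinted fluorescence ratio check between 0.5 and 1.5, limit read from the data, passing the limit was not always enough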
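Material: purified human Csn5 enzyme expressed in HEK293T cells / Medium: Tris buffer pH 7.5, NaCl, DTT, Tween-20, trehalose, ovalbumin / Compound dosing: 12.5 µM single point / Schedule: 90 min incubation of compound, enzyme and substrate at room temperature / Signal: fluorescence polarization of the substrate / Control set: no-enzyme wells high, enzyme-with-substrate wells low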
DNMT1 confirm – DNMT1 methyltransferase inhibitor retest, confirmation, biochemical, molecular beacon, fluorescence, single concentration. inhibition, % at 10 µM. actives 8% (n = 2,300). DNMT1 molecular beacon HinP1I cleavage. shares compounds with DNMT1 block;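 active = average inhibition of at least 30% in the single-concentration confirmation test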
DNMT1 interf – shows spectral interference in the DNMT1 beacon assay; shares compounds with DNMT1 block; activation (fluorescence interference), % at 10 µM; actives 1% (n = 2,300); DNMT1 molecular beacon spectral interference counterscreen, fluorescence 485/520;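 active = activation of at least 30% at 10 µM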;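 also: DNMT1 catalytic domain with a HinP1I cleavage step and a FAM/dabcyl DNA beacon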
Hits are given with their value; . = inactive; / = not tested or not shown; + = active, no number.

SMILES	SUMO1-SIM PPI	STEP block	LMPTP inh	Scp1 inh	DNMT1 block	CSN deneddyl inh	DNMT1 confirm	DNMT1 interf
O=c1[nH]c(CSc2nc3ccccc3s2)nc2ccccc12	.	.	.	.	.	.	/	/
CCOC(=O)C1CCN(S(=O)(=O)c2ccc3c4c2CC(=O)N4CC(C)S3)CC1 (stereo not drawn)	.	.	.	.	.	.	/	/
S=c1[nH]nc(-c2cc(-c3ccccc3)n[nH]2)n1/N=C/c1ccc(Cl)cc1	.	.	.	.	.	.	/	/
COc1ccc(C(CNS(=O)(=O)c2ccc(NC(C)=O)c(OC)c2)N2CCCC2)cc1 (stereo not drawn)	.	.	.	.	.	.	/	/
CC(C)Oc1ccc(C(=O)Nc2c3c(nn2C(C)(C)C)CS(=O)(=O)C3)cc1	.	.	.	.	.	.	/	/
CCOc1ccc(C(=O)CC(=O)C(=O)NCCc2ccc(OC)c(OC)c2)cc1	.	.	.	.	.	.	/	/
O=C(Cc1ccccc1)Nc1cccc(N2C(=O)C=CC2=O)c1	.	.	.	.	.	.	/	/
O=C(COC(=O)c1cc(=O)c2ccccc2o1)NCc1ccccc1	.	.	.	.	.	.	/	/
COc1ccc2nc(C)cc(SCC(=O)Nc3c(C)cc(C)cc3C)c2c1	.	.	.	.	55.1	.	.	.
Cc1ccc(C)c(SCC(=O)NCc2ccco2)c1	.	.	.	.	.	.	/	/
COc1ccc([C@H]2[C@H](C(=O)C(C)(C)C)N3N=Cc4ccccc4C3[C@]23N=C(c2ccccc2)OC3=O)cc1OC (stereo partly drawn)	.	.	.	.	55	.	.	.
O=C(N/N=C1/C(=O)c2cccc3cccc1c23)c1ccc(Cl)cc1	71.2	98.8	94.2	95.3	96.5	.	.	.
CCOC(=O)c1ccc(-c2ccc(/C=N/NC(=O)CN(c3cccc(C)c3)S(C)(=O)=O)o2)cc1	.	.	.	.	57.0	.	.	.
O=C(COC(=O)c1ccccc1Nc1ccccc1)NCc1ccccc1	.	.	.	.	.	.	/	/
CCN1C(=O)CC2(C[N+]3(C)CCC2CC3)C1=O (stereo not drawn)	.	.	.	.	.	.	/	/
CCCOc1cc2c(C#N)c(N3CCCC3)nc(N)c2c(N)n1	51	.	.	.	97	.	.	.
COc1ccccc1-n1c(SCC(=O)NCc2ccc3c(c2)OCO3)nc2cc([N+](=O)[O-])ccc21	.	.	.	.	90	.	.	.
COc1ccc(NC(=S)NCc2cccnc2)cc1	.	.	.	.	89	.	.	.
COc1ccc(CCn2c(C3CCCCC3)nc3c(c(=O)c4ccccc4n3C)c2=O)cc1OC	40.8	.	.	.	63.2	.	.	.
O=C(CCc1nc2ccccc2c(=O)[nH]1)Nc1nnc(SCc2ccc(Cl)cc2)s1	.	.	.	.	67.7	.	.	.
NS(=O)(=O)c1ccc(NC(=O)CN2CCc3ccccc3C2)cc1	.	.	.	.	.	.	/	/
COc1ccc2[nH]c(C)c(-c3csc(N)n3)c2c1	.	.	.	.	81.9	.	.	.
CCOc1ccc2noc3c2c1C(=O)c1ccccc1-3	.	.	.	.	+	.	140	134
CC(=O)C1=CCC(c2ccco2)N(S(=O)(=O)c2ccc(C)cc2)C1 (stereo not drawn)	.	.	.	/	.	.	/	/
CCN1C(=O)C(CC(=O)Nc2c(C)cccc2C)Nc2cc(S(=O)(=O)N(C)C)ccc21 (stereo not drawn)	.	.	.	.	.	.	/	/
SMILES	SUMO1-SIM PPI	STEP block	LMPTP inh	Scp1 inh	DNMT1 block	CSN deneddyl inh	DNMT1 confirm	DNMT1 interf
COCCNC(=O)c1cccc(S(=O)(=O)N2CC3(C)CC2CC(C)(C)C3)c1 (stereo not drawn)	.	.	.	.	.	.	/	/
Cc1nn(C(=O)c2cccc([N+](=O)[O-])c2)c(C)c1Sc1ccccc1	.	.	.	.	.	.	/	/
O=S(=O)(c1ccc2c(c1)CCN2)N1CCOCC1	.	.	.	.	102	.	.	.
O=C(Cn1cc(COc2ccc(Br)cc2[N+](=O)[O-])nn1)c1ccc(O)cc1	.	.	.	.	51	.	.	.
N#CC1CC(c2ccccc2)=NN1c1ccccc1[N+](=O)[O-] (stereo not drawn)	.	.	.	.	.	.	/	/
COc1ccc(C(CC(=O)N2CCOCC2)c2c(OC)cc(OC)c3c(-c4ccccc4)cc(=O)oc23)cc1 (stereo not drawn)	.	.	.	.	74	.	.	.
CC(=O)Nc1cc(-c2ccccc2N(C)C)cn2c(-c3ccc(S(C)(=O)=O)cc3)cnc12	.	.	.	/	189	.	.	.
O=C(O)C(Cc1ccccc1)N1C(=O)/C(=C/c2cccs2)SC1=S (stereo not drawn)	.	.	.	.	.	.	/	/
O=C(COC(=O)CCN1C(=O)/C(=C\C=C\c2ccccc2)SC1=S)Nc1cc(F)ccc1F	.	.	.	.	75	.	.	.
Oc1ccc(Br)cc1/C=N/n1c(-c2ccccc2)n[nH]c1=S	.	.	.	.	82	.	.	.
C=CCn1c(NC(=O)c2ccccc2Cl)c(C#N)c2nc3ccccc3nc21	53.0	.	.	.	63.9	56.8	.	.
CN(CCC#N)C(=O)COC(=O)c1c2c(nc3ccccc13)/C(=C/c1ccco1)CC2	.	.	58.9	77.7	100.0	.	.	.
O=C(Nc1ccc(S(=O)(=O)NCc2ccco2)cc1)c1cccc(F)c1	.	.	.	.	84	.	.	.
CC(C)(C)OC(=O)NCc1ccc(NC(=O)c2nc[nH]c2C(=O)NCCNC(=O)c2[nH]cnc2C(=O)Nc2ccc(CNC(=O)OC(C)(C)C)cc2)cc1	.	.	.	.	64	.	.	.
Cn1ncc(N=Cc2c(O)ccc3ccccc23)c1C(=O)Nc1cccc(Cl)c1	.	.	.	.	51.1	.	.	.

Source: PubChem BioAssay
